Screening data from PubChem.
E-sel inducer – E-selectin induction on HUVECs. P16581. HUVEC E-selectin immunofluorescence imaging; normalized: neutral wells 0, TNF-alpha wells 100. activation, % at 7.58 µM. 260,000 compounds, 0.37% hits;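 active = mean E-selectin-positive cell signal at least 10% of the positive control, reached in at least 60% of replicates, without over 20% cell loss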
Target sequence (P16581 whole entry, looked up): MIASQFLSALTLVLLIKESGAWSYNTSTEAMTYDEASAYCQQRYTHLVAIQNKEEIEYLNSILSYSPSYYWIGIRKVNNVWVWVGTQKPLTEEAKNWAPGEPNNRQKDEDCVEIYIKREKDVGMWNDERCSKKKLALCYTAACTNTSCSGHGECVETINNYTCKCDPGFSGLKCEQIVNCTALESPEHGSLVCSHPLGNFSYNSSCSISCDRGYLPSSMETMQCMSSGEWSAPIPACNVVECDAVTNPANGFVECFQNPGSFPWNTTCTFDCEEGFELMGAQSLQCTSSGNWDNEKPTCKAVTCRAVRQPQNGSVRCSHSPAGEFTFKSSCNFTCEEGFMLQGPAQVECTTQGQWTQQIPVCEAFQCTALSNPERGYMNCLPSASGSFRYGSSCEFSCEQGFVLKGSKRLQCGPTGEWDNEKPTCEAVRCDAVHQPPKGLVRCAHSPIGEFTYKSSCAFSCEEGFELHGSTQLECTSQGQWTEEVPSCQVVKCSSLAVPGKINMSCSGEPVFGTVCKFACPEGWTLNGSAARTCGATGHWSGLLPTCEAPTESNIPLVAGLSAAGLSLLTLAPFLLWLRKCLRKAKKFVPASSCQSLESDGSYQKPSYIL
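Read-out: % PE-positive cells | Test system: HUVEC | Doses: One compound dose added by pin transfer | Buffer or medium: EGM-2 over gelatin coat | Signal: Immunofluorescence imaging | Benchmarks: TNF-alpha, DMSO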
The depositor's hits bear a star. This excerpt belongs to a sample that is enriched for hits.

SMILES	E-sel inducer
O=C(COC(=O)Cc1ccc(Cl)cc1Cl)NCCC1=CCCCC1	0
C[C@H]1CN([C@@H](C)CO)S(=O)(=O)c2ccc(-c3ccc(F)cc3)cc2O[C@H]1CN(C)Cc1cccc(F)c1	0
CCOC(=O)C1=C(C)NC(C)=C(C(=O)OCC)C1C(=O)OCC(=O)NC(C)c1ccccc1 (configuration not stated)	0
C[C@@H]1CN([C@H](C)CO)C(=O)c2cc(NC(=O)CCCN(C)C)ccc2O[C@@H]1CN(C)Cc1ccc(Oc2ccccc2)cc1	-12
CNC[C@H]1Oc2ccc(N(C)C)cc2C(=O)N([C@@H](C)CO)C[C@H]1C	129*
COc1ccc(S(=O)(=O)N(C)C[C@H]2OCCCC[C@H](C)Oc3ccc(NS(=O)(=O)c4ccc(Cl)cc4)cc3C(=O)N([C@H](C)CO)C[C@H]2C)cc1	0
COc1ccc(C#Cc2ccc3c(c2)O[C@H](CN(C)C(=O)Nc2cccc(OC)c2)[C@H](C)CN([C@@H](C)CO)S3(=O)=O)cc1	8
C[C@H]1CN([C@@H](C)CO)C(=O)c2cccc(NC(=O)Nc3cccc4ccccc34)c2O[C@@H]1CN(C)S(C)(=O)=O	-1
COc1ccc(CN(C)C[C@H]2OCCCC[C@H](C)Oc3ccc(NC(=O)CCC(F)(F)F)cc3C(=O)N([C@H](C)CO)C[C@@H]2C)cc1	0
O=C(O)c1c(C(=O)O)c(-c2ccc(Cl)c(Cl)c2)n2c1CSC2	58*
O=C(C1CCCC1)N1CC[C@@H]2[C@H](CO)Nc3ccc(C#Cc4ccc(F)cc4)cc3[C@@H]21	54*
CCCC#Cc1ccc([C@@H]2[C@H]3CN(C(=O)c4cccnc4)CC(=O)N3[C@H]2CO)cc1	0
COc1ccc(NC(=O)N(C)C[C@@H]2Oc3ccc(N(C)C)cc3CC(=O)N([C@H](C)CO)C[C@@H]2C)cc1	-4
CC(C)NC(=O)N(C)C[C@H]1Oc2ncc(C#Cc3ccncc3)cc2C(=O)N([C@H](C)CO)C[C@@H]1C	-1
C[C@H](CO)N1C[C@H](C)[C@@H](CN(C)Cc2ccncc2)Oc2ccc(NC(=O)Nc3ccccc3)cc2CC1=O	0
Cn1c(CNS(=O)(=O)c2ccc(Cl)cc2)cc(=O)n(C)c1=O	97*
CCOC(=O)C1CCCN(C(=O)c2ccccc2NS(=O)(=O)c2ccc(F)cc2)C1 (configuration not stated)	0
CS(=O)(=O)N1C[C@H](O)COC[C@H]2O[C@@H](CC(=O)NCc3ccccc3)CC[C@@H]21	0
CCN(CC)c1ccc(S(=O)(=O)N2CCOCC2)cc1NC(=O)CSc1ccccc1	3
CCC(=O)N1[C@H](CO)[C@H]2c3ccccc3N(S(=O)(=O)c3ccccc3F)C[C@H]21	0
Cc1noc(C)c1S(=O)(=O)Nc1ccc2c(c1)C(=O)N([C@H](C)CO)C[C@@H](C)[C@H](CN(C)Cc1ccncc1)O2	57*
C[C@@H]1CN([C@H](C)CO)C(=O)Cc2cc(NC(=O)C3CCCCC3)ccc2O[C@@H]1CN(C)Cc1ccncc1	12
COc1ccccc1S(=O)(=O)N[C@@H]1CC[C@@H](CC(=O)NCc2cccc(F)c2)O[C@@H]1CO	0
COc1cccc(NC(=O)C[C@H]2CC[C@H]3[C@@H](COc4ccc(NC(=O)c5ccccc5F)cc4C(=O)N3C)O2)c1	0
CN1C(=O)c2cc(NC(=O)c3cc(F)cc(F)c3)ccc2OC[C@H]2O[C@H](CC(=O)O)CC[C@H]21	0
SMILES	E-sel inducer
CN(Cc1ccc2nonc2c1)Cc1nc(CC2CC2)no1	0
Cc1cc(Br)ccc1NC(=O)CN(C)C(=O)c1ccc(-n2cncn2)c([N+](=O)[O-])c1	0
C[C@H]1CN([C@@H](C)CO)C(=O)c2cc(NS(=O)(=O)c3cn(C)cn3)ccc2O[C@@H]1CN(C)Cc1ccncc1	49*
O=C(COC(=O)c1ccccc1-n1cnnn1)c1ccc(Br)cc1	-1
COc1ccc(NC(=O)N(C)C[C@@H]2Oc3ccc(NC(=O)c4ccncc4)cc3CC(=O)N([C@H](C)CO)C[C@@H]2C)cc1	226*
Cc1noc(C)c1NC(=O)Nc1ccc2c(c1)C(=O)N([C@H](C)CO)C[C@@H](C)[C@@H](CN(C)Cc1ccccc1)OCCCC[C@H](C)O2	1
COc1ccc(S(=O)(=O)Nc2ccc3c(c2)C(=O)N([C@H](C)CO)C[C@H](C)[C@@H](CN(C)Cc2ccc(Cl)c(Cl)c2)O3)cc1	-1
C[C@H]1CN([C@@H](C)CO)C(=O)c2cc(NC(=O)CCC(F)(F)F)ccc2O[C@@H]1CN(C)Cc1ccc(C(F)(F)F)cc1	38*
CCC(=O)N(C)C[C@@H]1Oc2ncc(Br)cc2C(=O)N([C@H](C)CO)C[C@@H]1C	0
C[C@@H](O)C#Cc1cnc2c(c1)C(=O)N([C@@H](C)CO)C[C@H](C)[C@@H](CN(C)Cc1cccc(C(=O)O)c1)O2	0
CCOC(=O)C1CCCN(C(=O)c2cc(S(=O)(=O)N3CCCCC3)ccc2C)C1 (configuration not stated)	0
COc1ccc(C(=O)c2sc(Nc3ccccc3)nc2N)cc1	0
C[C@@H]1CN([C@H](C)CO)C(=O)c2cc(NS(=O)(=O)c3cccs3)ccc2O[C@H]1CN(C)S(C)(=O)=O	33*
COCC#Cc1cnc2c(c1)C(=O)N([C@@H](C)CO)C[C@@H](C)[C@H](CN(C)C(=O)C1CCCCC1)O2	0
C[C@@H]1CN([C@H](C)CO)C(=O)c2cc(NC(=O)CCN3CCOCC3)ccc2O[C@H]1CN(C)S(=O)(=O)c1ccc(F)cc1	0
CO[C@@H]1CN(C)C(=O)c2ccc(NC(=O)c3ccc(F)cc3)cc2OC[C@H](C)NC[C@H]1C	0
Oc1cccc(Oc2ncc(C(F)(F)F)cc2Cl)c1	132*
Cn1nc(Oc2ncc(C(F)(F)F)cc2Cl)cc1C(F)(F)F	-2
O=[N+]([O-])c1ccc(N=NN(CCO)CCO)cc1	0
COc1ccc(S(=O)(=O)Nc2ccc3c(c2)C(=O)N([C@@H](C)CO)C[C@@H](C)[C@@H](CN(C)Cc2ccc(C(=O)Nc4ccccc4N)cc2)O3)cc1	34*
Cc1noc(C)c1S(=O)(=O)Nc1ccc2c(c1)C(=O)N([C@@H](C)CO)C[C@@H](C)[C@H](CN(C)Cc1ccncc1)O2	-6
Cc1ccc(S(=O)(=O)N(C)C[C@H]2Oc3ccc(NC(=O)CCCN(C)C)cc3C(=O)N([C@H](C)CO)C[C@@H]2C)cc1	-2
C[C@H]1CN([C@@H](C)CO)C(=O)Cc2cc(NC(=O)Nc3ccccc3)ccc2O[C@H]1CN(C)C(=O)Nc1cccc2ccccc12	0
Cc1ccc(S(=O)(=O)NC(C)c2ccccc2)cc1[N+](=O)[O-] (configuration not stated)	0
COc1ccc(S(=O)(=O)Nc2ccc3c(c2)C(=O)N([C@H](C)CO)C[C@H](C)[C@@H](CN(C)Cc2ccccc2)OCCCC[C@H](C)O3)cc1	0
SMILES	E-sel inducer
COc1ccccc1C#Cc1ccc([C@H]2[C@@H](CO)N3CCCCN(CCC(F)(F)F)C[C@@H]23)cc1	0
C/C=C/c1ccc([C@@H]2[C@@H](CNC(=O)CC3CC3)N(C(=O)CC)[C@H]2CO)cc1	0
COc1ccc(S(=O)(=O)NCc2cc(=O)n(C)c(=O)n2C)cc1F	-2
CC(C)CC#Cc1cnc2c(c1)C(=O)N([C@@H](C)CO)C[C@@H](C)[C@H](CN(C)C(=O)c1ccc3c(c1)OCO3)O2	1
C[C@@H]1CN([C@H](C)CO)C(=O)c2cccc(NC(=O)C3CCCCC3)c2O[C@@H]1CN(C)C	0
C[C@@H]1CCCCO[C@@H](CN(C)C(=O)Cc2ccccc2)[C@H](C)CN([C@@H](C)CO)C(=O)c2cc(NS(=O)(=O)c3ccc(F)cc3)ccc2O1	1
C[C@H](CO)N1C[C@H](C)[C@H](CN(C)Cc2ccc(Oc3ccccc3)cc2)Oc2ccc(NC(=O)CCCN(C)C)cc2C1=O	4
C[C@@H]1CN([C@@H](C)CO)C(=O)c2cc(NC(=O)CCC(F)(F)F)ccc2O[C@H]1CN(C)Cc1ccc(C(F)(F)F)cc1	6
Cc1ccc(S(=O)(=O)N[C@@H]2CC[C@@H](CCNC(=O)c3ccc4c(c3)OCO4)O[C@@H]2CO)cc1	-1
Cc1noc(C)c1NC(=O)N(C)C[C@H]1Oc2ccc(NC(=O)c3ccncc3)cc2C(=O)N([C@@H](C)CO)C[C@H]1C	-2
